Here are results for 1 molecule from ChEMBL document CHEMBL1143331, “The synthesis and structure-activity relationship of substituted N-phenyl anthranilic acid analogs as amyloid aggregation inhibitors” (Bioorg Med Chem Lett, 2009).

Structures are written as SMILES.

By IC50 is commonly meant the concentration that gives 50% inhibition.

The subject of assay [1] is Mus musculus. Nature of the assay: Reduction in senile plaque load in Tg2576 mouse overexpressing human betaAPP695SWE at 60 mg/kg/day, po administered with chow for 3 months. On the set-up: scale not given: the % may be the effect or the level left. It counts as functional.
Assay [2] deals with Mus musculus. In words: Reduction in mean senile plaque area in Tg2576 mouse overexpressing human betaAPP695SWE at 60 mg/kg/day, po administered with chow. It counts as functional. On the set-up: scale not given: the % may be the effect or the level left.
Assay [3] in a line: Inhibition of amyloid beta (1 to 40) aggregation by beta amyloid self seeding radioassay. The procedure, abridged: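 Aβ(1-40) at 30 μM unlabeled, plus a tracer amount of 125I-Aβ(1-40), incubated with compound in 50 mM NaPi, 150 mM NaCl, 1 M urea, 0.02% w/v NaN3, pH 7.5. Radiolabeled fibrils retained on a 0.2 µm filter were measured. Eight compound concentrations were tested, and IC50 was taken by logit transformation of the titration curves. Values are the average of two separate experiments.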

In assay [4] the test system is Mus musculus. In words: Reduction in senile plaque load in Tg2576 mouse overexpressing human betaAPP695SWE at 60 mg/kg/day, po administered with chow for 7 months. It counts as functional. On the set-up: scale not given: the % may be the effect or the level left.
Assay [5] can be described thus: Inhibition of amyloid beta (1 to 40) aggregation by beta amyloid self seeding thioflavin T assay. In a few lines:
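Compound was incubated with 30 μM Aβ(1-40) in 50 mM NaPi, 150 mM NaCl, 1 M urea, 0.02% w/v NaN3, pH 7.5. Thioflavin T at 5 µM was added after fibril formation, and fluorescence was read as β-sheet fibril content. IC50 came from eight concentrations by logit transformation of the titration curves. Values are the mean of two separate experiments.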

On to `O=C(O)c1ccccc1Nc1ccc(CCCc2ccc(Cl)c(Cl)c2)cc1`, for which the Activity in the assay with Mus musculus [1] was 45%; in the assay on Mus musculus [2] it was 2.6%; in the assay on Mus musculus [4], 47%. The values for the IC50 in assay [3] and in assay [5] were 25 µM and 1000 nM, respectively.
